CRFBP-R2 block: antagonists of CRF-BP/CRF-R2 complex, primary screen, cell-based, HEK293, calcium dye fluorescence, uHTS. CRF-induced calcium fluorescence. inhibition, % at 11.8 µM. 0.59% of 350,000 active. AID 588475, 2011;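 active = inhibition of the ligand-induced calcium signal above about 50% at the single tested concentration, limit read from the data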
TMEM16A inh: TMEM16A chloride channel inhibitors, primary screen, cell-based, HTS; normalized B-score (activity score, 25-100; higher = stronger inhibition) at 10 µM; AID 588511, 2011; Anoctamin-1 (Mus musculus), Q8BHY3; 1.2% of 310,000 active; HEK293 TMEM16A/YFP iodide influx fluorescence, ionomycin;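 active = ratio plate-corrected score three or more library SD toward inhibition, starting fluorescence score within five deviations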;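 note: score derived from kinetic fluorescence span divided by baseline fluorescence per well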
TAAR1 antag: human TAAR1 antagonists, primary screen, Fluo-8 calcium fluorescence, CHO RD-HGA16 cells; Trace amine-associated receptor 1 (Homo sapiens), Q96RJ0; antagonist; inhibition, % at 3 µM; 1.5% of 360,000 active; AID 624466, 2012;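 active = inhibition above a per-plate cutoff, the mean inhibition of test compounds on that plate plus 3 SD, cut at about 49% in these data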
Target sequence (Q96RJ0 whole entry, looked up): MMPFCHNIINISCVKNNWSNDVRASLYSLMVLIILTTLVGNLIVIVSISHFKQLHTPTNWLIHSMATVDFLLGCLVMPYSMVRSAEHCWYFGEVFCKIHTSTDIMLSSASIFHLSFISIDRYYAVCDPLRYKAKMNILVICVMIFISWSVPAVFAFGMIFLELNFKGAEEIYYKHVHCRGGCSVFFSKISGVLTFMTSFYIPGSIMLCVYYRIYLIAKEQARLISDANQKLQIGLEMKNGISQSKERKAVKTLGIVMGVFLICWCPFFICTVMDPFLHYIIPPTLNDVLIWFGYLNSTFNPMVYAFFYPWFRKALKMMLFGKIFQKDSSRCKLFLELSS
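System: RD-HGA16 CHO cells with stable hTAAR1 and Gα16 | Probe or stimulus: EC80 β-phenethylamine stimulus | Dosing: 3 µM, single point | Times: Dye loading 75 min at 37 °C, then 30 min room temperature | Measured by: Fluo-8 calcium-sensitive fluorescence | Read-out basis: % inhibition of agonist calcium response | Replicates: n of 1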
ANO1 activ: TMEM16A chloride channel activators or potentiators, primary screen, cell-based, HTS. HEK293 TMEM16A/YFP-H148Q/I152L, iodide quench fluorescence; stronger effect = lower value. Anoctamin-1 (Mus musculus), Q8BHY3. 0.3% of 340,000 active. B-score at 10 µM. AID 623877, 2012;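 active = fluorescence-ratio B-score plate-corrected deviation score at least 3 library SD below zero, with starting fluorescence score within 5 deviations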;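 note: channel opened by trigger with iodide after compound preincubation; score built on the fluorescence ratio of max minus min over baseline; more negative score means more quench and so TMEM16A activation or potentiation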
CRFR2-BP ag: agonists of CRF-BP/CRF-R2 complex, primary screen, cell-based, HEK293, calcium dye fluorescence, uHTS | 0.46% of 350,000 active | activation, % at 13.2 µM | calcium dye fluorescence (FLIPR); percent of saturating CRF peptide response | CRF-binding protein / CRF receptor 2 complex (human);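 active = activation of at least 50%, plus an integration ratio under a set limit after plate pattern correction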
TAAR1 agonist: human TAAR1 agonists, primary screen, Fluo-8 calcium fluorescence, CHO RD-HGA16 cells; vehicle wells 0%, saturating PEA agonist 100%; activation, % at 3 µM; 0.99% of 360,000 active; Trace amine-associated receptor 1 (Homo sapiens), Q96RJ0;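 active = activation above the mean activation of all test compounds in the run plus 3 SD, cut at about 38% in these data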
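System: CHO-derived RD-HGA16 cells with stable Gα16 and human TAAR1. Times: 17-24 h plating, Fluo-8 75 min 37 °C, 30 min RT. Measured by: calcium-sensitive Fluo-8 signal, excitation 470-495, emission 515-575 nm. Read-out basis: % activation relative to PEA EC100 response. Control set: DMSO and PEA EC100. Repeats: no replicates (n 1).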
Each line names hits and unclear results; the compound was inactive in the other large screens. Shown are actives, neighbours in structure and some others; about 3.9% of the full set was active somewhere.

Cc1ccc(N2C(=O)NC(=O)/C(=C\c3cn(CC(=O)O)c4ccccc34)C2=O)cc1	none
COc1cccc(C2(O)CCN(CC(=O)Nc3nc(C)cs3)CC2)c1	none
CC(C)C1C(C#N)=C(N)Oc2c1c(=O)oc1ccccc21 (stereo not given)	none (no result: TMEM16A inh, ANO1 activ)
Cc1ccc(NP(=O)(Oc2ccccc2F)Oc2ccccc2F)cc1	none
CN(C)P(=NC(=S)c1cccn1C)(N(C)C)N(C)C	none
CC[C@H]1C2C[C@H]3[C@@H]4N(C)c5ccccc5C45C[C@H](C2[C@H]5O)N3[C@@H]1O (stereo not given in full)	TMEM16A inh 100
CCN(CC)C(=O)c1ccc(NC(=O)c2cccc(S(=O)(=O)N3CCN(Cc4ccccc4)CC3)c2)cc1	TMEM16A inh 25
C=CCn1c(O)c(C(C)=NCCO)c(=O)[nH]c1=O	none
Cc1ccc(C(C)C)c(OCC(=O)N2CCN(Cc3nc4cc([N+](=O)[O-])ccc4n3C)CC2)c1	none
C[C@@H]1CNCCN1c1ccc(N2CC[C@H](O)C2)c(C#N)c1	none (no result: CRFBP-R2 block, TMEM16A inh, ANO1 activ, CRFR2-BP ag)
Cc1[nH]c2ccccc2c1C(=O)C(=O)N1CC2CC(C1)c1cccc(=O)n1C2 (stereo not given)	none
C=CCn1c(O)c(C(C)=NCCc2ccccc2)c(=O)[nH]c1=O	TAAR1 agonist 40.0
Cc1c2cnn(CC(=O)N3CCC4(CC3)OCCO4)c(=O)c2c(C)n1Cc1ccc(F)cc1	none
CCN(CC)S(=O)(=O)c1ccc(C(=O)NC2CN3CCC2CC3)cc1 (stereo not given)	none (no result: ANO1 activ)
Cc1ccc(N=C(N(C)C)P(=O)(N(C)C)N(C)C)cc1	none
CP(=O)(O)CCCN	none
CCCCNS(=O)(=O)c1ccc(OCC(=O)N2CCN(Cc3ccc4c(c3)OCO4)CC2)cc1	ANO1 activ -4.7
CC(C)CNP(=S)(c1ccccc1)C(C)(C)C (stereo not given)	CRFBP-R2 block 65.6
Cc1cccc(C)c1NC(=O)c1cccn(Cc2ccc3c(c2)OC(F)(F)O3)c1=O	TMEM16A inh 25
C/C=C(\C)C(=O)OC1C(C)=C2C(C1OC(=O)CCCCC)C(C)(OC(C)=O)CC(OC(=O)CCC)C1(O)C2OC(=O)C1(C)O (stereo not given)	TMEM16A inh 100 (no result: CRFBP-R2 block, TAAR1 antag, ANO1 activ, CRFR2-BP ag, TAAR1 agonist)
COC1C(OC(=O)c2ccc(C)[nH]2)C(O)C(Oc2ccc3c(O)c(NC(=O)c4ccc(O)c(CC=C(C)C)c4)c(=O)oc3c2Cl)OC1(C)C (stereo not given)	TMEM16A inh 100
O=C1NC(=O)C(=Cc2ccc(SC3CCCCC3)o2)C(=O)N1	TAAR1 antag 59.4
COc1cc(/C=C/c2nc3ccccc3c(=O)n2-c2cccc(O)c2)ccc1O	ANO1 activ -5.23
O=c1oc2ccccc2c(O)c1[C@H]1c2ccc(O)cc2Oc2c1c(=O)oc1ccccc21	none
CC(=O)N1CCCSC1=Nc1ccccc1	ANO1 activ -29.8
CC/C(=C\C=C\[C@@H]1C=C[C@@H]2CCC[C@H]2[C@@H]1C(=O)c1ccc[nH]1)[C@@H]1O[C@@H]([C@@H](C)C(=O)O)CC[C@@H]1C	TMEM16A inh 100, CRFR2-BP ag 67 (no result: TAAR1 antag, ANO1 activ, TAAR1 agonist)
O=C1NC(=S)SC1=Cc1ccc(N(CCCl)CCCl)cc1	CRFR2-BP ag 88 (no result: TMEM16A inh)
CCCc1c(C)nc(SCC(=O)C(C)(C)C)nc1OC(=O)N(C)C	none
Cc1nc2c(c(=O)[nH]1)C(c1ccc([N+](=O)[O-])cc1)c1c(c3ccccc3oc1=O)O2 (stereo not given)	none (no result: TAAR1 antag, ANO1 activ, TAAR1 agonist)
CCOc1ccccc1N=C1SCCCN1C	none
Cc1ccc(N2C(=O)NC(=O)/C(=C/C=C/c3ccco3)C2=O)cc1	TAAR1 antag 51
COc1cccc(C(c2nnnn2Cc2ccccc2)N2CCC(n3c(=O)[nH]c4ccccc43)CC2)c1OC (stereo not given)	none (no result: CRFBP-R2 block, TMEM16A inh, ANO1 activ, CRFR2-BP ag)
C[n+]1c(-c2ccccc2)cc(-c2ccc(Cl)cc2)cc1-c1ccccc1	none
CCC1C2CC3C4N(C)c5ccccc5C45CC(C2C5O)N3[C@@H]1O (stereo not given in full)	none
CC12C=CC(=O)CC1CCC1C2CCC2(C)C(O)C(O)CC12 (stereo not given)	TAAR1 antag 57.6 (no result: TMEM16A inh)
Cc1c2ccncc2c(C)c2c1[nH]c1ccccc12	CRFR2-BP ag 101.0 (no result: TAAR1 antag, TAAR1 agonist)
O=C1NC(=O)N(c2ccc3c(c2)OCO3)C(=O)/C1=C\c1ccc(N2CCCCC2)o1	CRFR2-BP ag 73
COc1ccc(CNCCc2c(C)[nH]c3ccc(OC(F)(F)F)cc23)c(OC)c1	TAAR1 agonist 53.9
COC(=O)Cn1cc(/C=C2\C(=O)NC(=O)N(c3ccccc3)C2=O)c2ccccc21	CRFR2-BP ag 87
CCCCCn1c(=O)c(C(=O)NCc2ccncc2)c(O)c2ccccc21	TMEM16A inh 25
NC(Cc1ccc(O)cc1)C(=O)NN=Cc1ccc(N(CCCl)CCCl)cc1 (stereo not given)	CRFBP-R2 block 60.1 (no result: TMEM16A inh)
C/C(Cl)=C/CC1(CN2CCCC2=O)C(=O)NC(=O)NC1=O	none
Cc1ccccc1N1C(=O)NC(=O)/C(=C\c2cc(Br)c(N3CCOCC3)o2)C1=O	CRFR2-BP ag 113
CCCC(C)C1C(C#N)=C(N)Oc2c1c(=O)oc1ccccc21 (stereo not given)	TMEM16A inh 100
C[C@]12CCC3C(CC[C@H]4C[C@H](O)CC[C@]34C)C1C[C@H](O)[C@@H]2O (stereo not given in full)	TAAR1 antag 60.3 (no result: TMEM16A inh)
O=C(Cn1ncc2c3ccccc3n(Cc3ccccc3F)c2c1=O)N1CCC2(CC1)OCCO2	ANO1 activ -21
Cc1cccc(N2C(=O)/C(=C/c3ccc(N4CCN(C)CC4)o3)C(=O)NC2=S)c1C	CRFR2-BP ag 51
CC(C)N1CC=C(c2c[nH]c3ccccc23)CC1	TAAR1 agonist 38.3
CN(C)C(=O)Oc1ccc2nnc3ccnn3c2c1	none

High-throughput results deposited in PubChem BioAssay by several laboratories.
